INS promoter act: TRM-6 insulin promoter activation. AID 1296. TRM-6 cells (human fetal islet line), insulin promoter eGFP reporter, imaging; plate-scaled: unstimulated 0, stimulated control 100. activation, % at 2 µM. actives 0.81% (n = 130,000);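 active = activation at 2 µM above a set limit, confirmed on inspection of the cell images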;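 also: share of cells whose green reporter signal exceeds an intensity cutoff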
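test system = TRM-6 insulin promoter–eGFP reporter cells | benchmarks = stimulated versus unstimulated wells as plate controls | read-out basis = percent cells above green-intensity threshold, converted to percent activation versus plate controls | detection = fixed-cell fluorescence microscopy, eGFP plus Hoechst | incubation = tamoxifen pre-incubation 15 h overnight, then compound exposure 48 h at 37 °C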
* = called active by the depositor. The full list was thinned out, with hits kept by preference.

SMILES	INS promoter act
COc1ccc(C2C(C(=O)NCCN(C)C)c3ccccc3C(=O)N2C)cc1OC (configuration not stated)	-7.1
Cc1ccc(Cn2nc(C)c(NC(=O)CCCn3nc(C)c([N+](=O)[O-])c3C)c2C)cc1	0.0
CCC(=O)N(Cc1cc2cc(OC)ccc2[nH]c1=O)c1ccc(C)cc1C	236.4*
Cc1ccc(CSCCNC(=O)/C=C/c2ccc(Cl)cc2)cc1	2.9
COc1cc2c(cc1NC(=O)c1cncc(Br)c1)oc1ccccc12	443.8*
CCOC(=O)/C=c1\s/c(=C\c2ccc3cc(OC)ccc3c2)c(=O)n1CC(=O)NCc1ccc2c(c1)OCO2	335.3*
CCN(C(=O)c1cc(Cl)ccc1OC)c1ccccc1C	542.9*
CC(Sc1nc(NCc2ccccc2)nc(N2CCOCC2)n1)C(=O)Nc1ccccc1 (configuration not stated)	7.7
O=C(Nc1nc2ccccc2[nH]1)c1ccc(Br)o1	-8.1
O=C(c1ccccc1NS(=O)(=O)c1cccc(C(F)(F)F)c1)N1CCc2ccccc21	1.3
CC(C)(C)c1[nH]nc2c1C(Cc1ccccc1)C(C#N)=C(N)O2 (configuration not stated)	0.0
Cc1ccccc1NC(=O)OCc1cccnc1Sc1ccc(Cl)cc1	0.0
O=C(OCn1nnc2ccccc2c1=O)c1ccc2c(=O)n3c(nc2c1)CCC3	0.0
COc1ccc2c(-c3ccccc3)cc(SCC(=O)N(C)C)nc2c1	-8.1
COc1ccc(S(=O)(=O)N(C)CC(=O)Nc2ccc(C(F)(F)F)cc2)cc1Cl	0.0
CC(C)C(C(=O)NCC1CCCO1)N(Cc1ccco1)C(=O)CNS(=O)(=O)c1ccc(F)cc1 (configuration not stated)	109.1
Cc1ccc2nc(C)cc(C(=O)OCC(=O)Nc3c(C)n(C)n(-c4ccccc4)c3=O)c2c1	0.0
O=c1[nH]c(Cn2nnc(-c3ccccc3)n2)nc2scc(-c3ccccc3)c12	9.1
NC1=NC(=O)/C(=C/c2c(OS(=O)(=O)c3ccc(Cl)cc3)ccc3ccccc23)S1	5.4
O=C1S/C(=C\c2ccc(N3CCOCC3)o2)C(=O)N1Cc1c(F)cccc1Cl	0.0
OCc1nc2ccccc2n1C/C=C/c1ccccc1	-8.6
COc1ccc(OC(=O)c2cnn(-c3ccccc3)c2C)cc1	9.9
Cc1cc(C)n2nc(-c3ccc(F)cc3)nc2n1	0.0
Cc1cccc(OCC(=O)Nc2ccc(N3CCN(C(=O)c4ccccc4)CC3)cc2)c1	2.9
CSc1ccc(S(=O)(=O)Nc2ccc(F)cc2)cc1	420.0*
SMILES	INS promoter act
O=C(NCCc1nc(-c2ccccc2)cs1)c1ccc(Br)cc1	3.8
Cc1ccc(C(=O)NC(=C(Cl)Cl)S(=O)(=O)c2ccc(Cl)cc2)cc1	128.6
Cc1cc(=O)oc(C)c1C(=O)NCc1ccco1	-9.3
O=C(Nc1ccccc1C(=O)N1CCCC1)C1COc2ccccc2O1 (configuration not stated)	-8.3
COc1ccc(C2NC(=O)NC(C)=C2C(C)=O)cc1 (configuration not stated)	128.6
CC(C)NC(=O)NC(=O)COC(=O)/C=C/c1ccccc1[N+](=O)[O-]	-5.6
COc1cccc(C(=O)NC(=S)Nc2ccc(N(C)C)cc2)c1	-8.8
O=C1CCc2cc(S(=O)(=O)NCCC(=O)N3CCN(c4cccc(Cl)c4)CC3)ccc2N1	3.7
C=CCNc1nc(NCCN2CCOCC2)nc(N2CCOCC2)n1	493.3*
O=C(c1ccc(Cl)c([N+](=O)[O-])c1)N1CCN(Cc2ccc3c(c2)OCO3)CC1	121.4
CS(=O)(=O)N1N=C(c2cccs2)CC1c1ccco1 (configuration not stated)	-8.3
CC(=O)/C(=C/c1ccc(N(C)C)cc1)C(=O)c1ccccc1	6.5
CCOC(=O)NC(NC(=O)OCC)C(=O)c1ccccc1	0.0
Cc1ccc(C(=O)NC(=S)Nc2ccccc2N2CCCC2)cc1[N+](=O)[O-]	0.0
O=S(=O)(Nc1ccncc1Cl)c1ccc2ccccc2c1	-7.1
CCc1ccc(OS(=O)(=O)c2cn(C)c(=O)n(C)c2=O)cc1	118.2
COc1cc(/C=N/NC(=O)c2ccc(-c3ccccc3)cc2)cc(OC)c1OC	442.9*
COc1ccc2[nH]c(C(O)(Cc3cccnc3)Cc3cccnc3)cc2c1	-6.1
CC[N+]1=C(C)C(C)(C)c2cc(C)ccc21	488.2*
Cc1cccc(C)c1NC(=O)CN(C)C(=O)C(c1ccccc1)c1ccccc1	7.4
O=C(COC(=O)c1ccc(Br)o1)Nc1cccc(S(=O)(=O)N2CCCCCC2)c1	3.3
O=C(NCCc1c[nH]c2ccccc12)C(=O)NCC(c1ccco1)N1CCN(c2ccccc2)CC1 (configuration not stated)	3.4
Cc1cc(C)nc(SCC(=O)Nc2ccc(N3CCOCC3)cc2)n1	-9.6
CN1/C(=C\C(=O)Nc2ccc(Br)cc2)C(C)(C)c2ccccc21	0.0
Cc1nnsc1NC(=O)OCC(C)(C)C	2.7
O=C(O)c1ccccc1-c1nc(-c2ccccc2)c(-c2ccccc2)[nH]1	289.5*

Screens: PubChem BioAssay, Columbia University Molecular Screening Center
